Data taken from the EternaBench riboswitch data.

Tested on: MS2 coat protein
Assay: apparent Kd, MS2 coat protein; higher = weaker binding; RNA-MaP array; FMN 200 µM where present
How it was run: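 On Illumina sequencing-chip clusters, designs were transcribed by stalled E. coli RNA polymerase and titrated with SNAP-549-labelled MS2 coat protein (0.7 or 1.5 nM, doubling to 3 µM), without and then with constant ligand, in 100 mM Tris-HCl pH 7.5, 80 mM KCl, 4 mM MgCl2, BSA, DTT, yeast tRNA and Tween-20. Apparent Kd is the median of filtered per-cluster curve fits to green signal normalised to red-channel RNA signal and control-cluster median Fmax.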

[1] = designed as: ON switch for flavin mononucleotide, no ligand
[2] = ligand present: flavin mononucleotide, designed as: ON switch for flavin mononucleotide
[3] = designed as: OFF switch for flavin mononucleotide, no ligand
[4] = ligand present: flavin mononucleotide, designed as: OFF switch for flavin mononucleotide

GUUAUAAUUGAAGGAUAUCUAUAUCCAACAUGAGGAUCACCCAUGUUGAGGAUCACCCAUGUAAAGGAGAAGGUUAAUUAUAAU
apparent Kd [1]: 84.2 nM | apparent Kd [2]: 25.2 nM

GUUAUUAACAAGAAGGCAUACAUGAGGAUCACCCAUGUUCUACAUGGAUAAUGAGGAUAUUGCUAAUACAUGAGGAUCACCCAG
apparent Kd [3]: 72 nM | apparent Kd [4]: 66.9 nM

GUUCGGGCAGGAUAUACAUGAGGAUCACCCAUGUGUGUCCAUACGCGUGAGUCCUCGUGUAGAAGGGUUUGGGC
apparent Kd [3]: 23.2 nM | apparent Kd [4]: 17.4 nM

GUUCUUCCUGUGAGGAUAUCCAUGUGUCGGUUUAUGGAGAAGGUACAUGAGGAUCACCCAUGUCACCCGCGUUA
apparent Kd [3]: 14 nM | apparent Kd [4]: 18.8 nM

GUUGAGCGUGCUACGCAAAAUAACGCAGAAGGCCAACAUGAGGAUCACCCAUGUAAACGAAAGAUGGAGGAUAUGCGGUUUGGC
apparent Kd [1]: 50.4 nM | apparent Kd [2]: 6.81 nM

GUUGCUUUCCGAGGAUAUUCCGGGCGUGGCUAUACAUGAGGAUCACCCAUGUGGCGGCCGCCUAGGGAGAAGGCGGGCUGCUUC
apparent Kd [1]: 15.9 nM | apparent Kd [2]: 15.7 nM

GUUGCUUUCCGAGGAUAUUCUGGGCGUGGUUAUACAUGAGGAUCACCCAUGUGGCGGUUGCCUAGGGAGAAGGCGGGCUGCUUC
apparent Kd [1]: 20.3 nM | apparent Kd [2]: 17.9 nM

GUUGUAAUGUCAGGAUAUAUAAUAAGUCAUACAGUAGAAGGGAUAAUUAUACUCAUGUACAUGAGGAUCACCCAUGUUAAAUAG
apparent Kd [1]: 63.6 nM | apparent Kd [2]: 37.9 nM

GUUGUGUAAGGAGGAUAUGAGCUGAAACUCUUACAUGAGGAUCACCCAUGUCCGUAACUCAGGCAUCAGAAGGCCUAACGCAUU
apparent Kd [1]: 686 nM | apparent Kd [2]: 23 nM

GUUGUGUAAGGAUAUGCCUGGCCGUGAGGCCAGAUUGAAUGGCAGAAGGUACAUGAGGAUCACCCAUGUACGGG
apparent Kd [3]: 33.2 nM | apparent Kd [4]: 188 nM

GUUUUACAUGAGGAUCACCCAUGUGAGGAUAUAUUGUUAAUAGUGAUAAUUAUUGGUGGUAGAAGGCGCGUGAU
apparent Kd [3]: 46.8 nM | apparent Kd [4]: 39.7 nM

GUUUUCGCGUGAGGAUAUGCUCGCAUUUCAAGAGCAGAAGGUAUGUCUAUAGACAUGAGGAUCACCCAUGUAUUUAUCAUUGAA
apparent Kd [1]: 226 nM | apparent Kd [2]: 160 nM

GUUUUGGGAGGAUAUAUGUGGAUUAUUUUUAUAUGUUAUUUACAUGAGGAUCACCCAUGUAGAAGGUCUAGAGC
apparent Kd [3]: 163 nM | apparent Kd [4]: 249 nM

GUUUUUUCUCAUGUACAUGAGGAACAUGAGGAUCACCCAUGUAGAAGGAAUUUUUUUAAGUUUAGUUAGGAUAUACAUAUAUUG
apparent Kd [3]: 48.8 nM | apparent Kd [4]: 28.6 nM

UAAAAGCUAGGAUAUACAUGAGGAUCACCCAUGUACCGGCUUGGCCCUGGUCCUAAAUGUAGAAGGAGCACGCC
apparent Kd [3]: 15.2 nM | apparent Kd [4]: 23.9 nM

UAAACACCCUCAUGUGCCUGAGGACAUGAGGAUCACCCAUGUAAGGAUAUAGCCAUUAAAUCUAACUAGAAGGUAUAGGACAUC
apparent Kd [3]: 925 nM | apparent Kd [4]: 540 nM

UAAACGUUCUAGAAGGUGCUUUUGUUAAACAAGCAAGGAUAUAGACAUGAGGAUCACCCAUGUCUUUAAGACAUCGACAUACUU
apparent Kd [3]: 7.91 nM | apparent Kd [4]: 8.63 nM

UAAAUACAUGAGGAUCACCCAUGUGAGGAUAUCCGAUGAUUCGGAGAAAUGACCCGUUGGAGAAGGCAUAGGGC
apparent Kd [3]: 30.8 nM | apparent Kd [4]: 22.7 nM

UAAAUGUGAGGAUAUUCGAUUAACUCGGAGACGAGUUGAUCGGAGAAGGCACAUGAGGAUCACCCAUGUUCCUU
apparent Kd [3]: 24.8 nM | apparent Kd [4]: 232 nM

UAACCGUGAGGAUAUACAUGAGGAUCACCCAUGUAGCAAGCUACGUAACCCACCAUAUGUAGAAGGCACUAGGU
apparent Kd [3]: 73.1 nM | apparent Kd [4]: 47.6 nM

UAAGUUGAGGAGAAGGGAGCACAUGAGGAUCACCCAUGUGGUUCUUUGUGCUCAGGAUAUCCAUGGAGCUCCGUCGCGUUCCAG
apparent Kd [3]: 103 nM | apparent Kd [4]: 19.1 nM

UAAUAAUAAUAAUAAUGCUGACAUACAUGAGGAUCACCCAUGUAGGAUAUCGUCAGGAAUACUGACGAGAAGGACAUAGUCAGC
apparent Kd [3]: 15.4 nM | apparent Kd [4]: 17.4 nM

UAAUAUUUAUGAUAUUAUGACAGUAGAAGGCUAUACAUGUUGAUACAUGAGGAUCACCCAUGUAUAGAGGAUAUAUACAUAUAU
apparent Kd [3]: 681 nM | apparent Kd [4]: 315 nM

UAAUCUCAGAUAGGAUAUAUAGGAUGAUUUAAGACCGAACAUGAGGAUCACCCAUGUGAUUAUUUGUAGAAGGAUCAAUGACCC
apparent Kd [1]: 72.4 nM | apparent Kd [2]: 79.2 nM

UAAUUGUGAGGAUAUUCGUUUUUCUCGGAGACGAGAAGAACGGAGAAGGCACAUGAGGAUCACCCAUGUUCCUU
apparent Kd [3]: 18 nM | apparent Kd [4]: 91.7 nM

UACAGCCGCAUCCCAUCGCUGGAAGAGGAUAUACAUCAUCGCGCACUCACAUGAGGAUCACCCAUGUAGAAGGCUUCCUGGCGG
apparent Kd [3]: 7.94 nM | apparent Kd [4]: 25.4 nM

UACAGCUUGACAGGAUAUACAUGUCAGCGAAAGCUGACUAUCUUAAUAACAUGAGGAUCACCCAUGUAGAAGGGUCGAGCUGUA
apparent Kd [3]: 16.8 nM | apparent Kd [4]: 26.6 nM

UACAUCAAUGAAGGAUAUCGAUAUCCAACAUGAGGAUCACCCAUGUUGAGGAUCACCCAUGUAAAUGAGAAGGUUAACAUAACU
apparent Kd [1]: 94.9 nM | apparent Kd [2]: 83.3 nM

UACAUGAGGAUCACCCAUGUUUUGUCGUGUAUGGUAUUUAUCUAGGAUAUCAAUGUAUUUAUGUAUGAGAAGGAGAAUAUUAAU
apparent Kd [3]: 45.7 nM | apparent Kd [4]: 37.3 nM

UACAUGGAACAGAAGGGCAAUUUAUUUAAUUAUUAUUUAGAACAGCUUUGCAGGAUAUGUUUAACAUGAGGAUCACCCAUGUAC
apparent Kd [1]: 57.6 nM | apparent Kd [2]: 17.4 nM

UACAUUAACAUGAGGAUCACCCAUGUUGGCCAGUCUCACACCAGAAGGCACGUAGAGCACAACAGUGAGGAUAUGGGUGACAUA
apparent Kd [1]: 218 nM | apparent Kd [2]: 98.7 nM

UACAUUACUUAGAAGGGAUAUAUAUAAUUUUAAUCAGGAUAUAGAUACAGUACAACAUGAGGACAUGAGGAUCACCCAUGUAUU
apparent Kd [1]: 31.4 nM | apparent Kd [2]: 23.2 nM

UACAUUACUUAGAAGGGAUAUAUAUAAUUUUAGUCAGGAUAUAGAUACAGUACAACAUGAGGACAUGAGGAUCACCCAUGUAUU
apparent Kd [1]: 29.8 nM | apparent Kd [2]: 20.8 nM

UAGAAGUCAGGAUAUCCAGCUCGUCACUUGCGUGAUGAGUUGGAGAAGGGACAUGAGGAUCACCCAUGUAAAGA
apparent Kd [3]: 61.9 nM | apparent Kd [4]: 57.8 nM

UAGAAGUCAGGAUAUCCAGCUCGUCACUUGCGUGAUGAGUUGGAGAAGGGACAUGAGGAUCACCCAUGUAAAGU
apparent Kd [3]: 56.3 nM | apparent Kd [4]: 58.3 nM

UAGAAGUCAGGAUAUGCAUGGCGGGACUUGCGUCGUGGCGUGCAGAAGGGACAUGAGGAUCACCCAUGUGGAGG
apparent Kd [3]: 152 nM | apparent Kd [4]: 219 nM

UAGAAGUCAGGAUAUGCUGCUCGUCACUUGCGUGAUGAGUAGCAGAAGGGACAUGAGGAUCACCCAUGUAAAGU
apparent Kd [3]: 52.5 nM | apparent Kd [4]: 91 nM

UAGACACUUACAGGAUAUAGGGCAGAGGGUGCCCUAGAAGGGUGAACAUGAGGAUCACCCAUGUAUGUGUCUGAUUAGAAGGCA
apparent Kd [1]: 36.2 nM | apparent Kd [2]: 69.4 nM

UAGAUGGGAGGAUAUGCAUAGAUACAGAUUCAUGUAGUGCUACAUGAGGAUCACCCAUGUAGAAGGCCCGUCUU
apparent Kd [3]: 21.2 nM | apparent Kd [4]: 225 nM

UAGCUCUCGGCAGGAUAUCCUGCAUAAUGUCGAGUCCGCGCCCGGACAUGAGGAUCACCCAUGUAGGAGAAGGGCCCACGGGCG
apparent Kd [3]: 28 nM | apparent Kd [4]: 32.3 nM

UAGGACUUCGUAGGAUAUGUAUUUGAUUUCUACAUGAGGAUCACCCAUGUUUGCAUUUUUUUUUGACAGAAGGACGUGGUCGAA
apparent Kd [1]: 30.3 nM | apparent Kd [2]: 17.3 nM

UAGGAGUCAGGAUAUGCGAGAGAUGGAAGUAAGGGAUGAGAGCAGAAGGGACAUGAGGAUCACCCAUGUAAGGA
apparent Kd [3]: 39.7 nM | apparent Kd [4]: 37.8 nM

UAGGUUCGAGGAUAUACAUAGAUACAGAUACAUGUAGACGUACAUGAGGAUCACCCAUGUAGAAGGCGAAUAUA
apparent Kd [3]: 80.9 nM | apparent Kd [4]: 186 nM

UAGUAUAAGGGCAUUAAACAUGAGGAUCACCCAUGUACAAUAGAGGAUAUGCAUUUCGGUUUAGAGUAGAAGGUUAGAGAAUAU
apparent Kd [3]: 31.3 nM | apparent Kd [4]: 38.1 nM

UAGUAUAAGGGCAUUAAACAUGAGGAUCACCCAUGUACGUUAGAGGAUAUGCAUUACAGUUGAGAGUAGAAGGUUAGAGAAGGG
apparent Kd [3]: 44.4 nM | apparent Kd [4]: 45.3 nM

UAGUAUAAGGGCAUUACACAUGAGGAUCACCCAUGUACGUUAGAGGAUAUGCAUUACAGUUGAAAGUAGAAGGUUAGAGAAGGG
apparent Kd [3]: 40.5 nM | apparent Kd [4]: 46.5 nM

UAGUAUCUGCAGGAUAUCAGUGGAAAACACGUAUGAGAAGGGCAGACAUGAGGAUCACCCAUGUAUAGGGUCCG
apparent Kd [3]: 81.4 nM | apparent Kd [4]: 206 nM

UAGUGAUUGCAAGGAUAUGCUUAUGUUUAAUUUUAUUUAUUAUCUAACAUGAGGAUCACCCAUGUGCAGAAGGUGCUUGAUUUG
apparent Kd [1]: 63.4 nM | apparent Kd [2]: 53.4 nM

UAGUGGCAAGGAUAUACAGUGGAGAGGAUUGCAAGAGGUGGACAUGAGGAUCACCCAUGUAGAAGGUGCAGAGA
apparent Kd [3]: 298 nM | apparent Kd [4]: 182 nM

UAUAAACAUGAGGAUCACCCAUGUGAGGAUAUCUAAACCAGAGCGGAUCUCUGGCCCAAGAGAAGGUGCAUGGU
apparent Kd [3]: 34.6 nM | apparent Kd [4]: 146 nM

UAUAAAUACAUUAACAUGAGGAUCACCCAUGUCAAAAGACAUGAGGAUAUGCAUCCUAAUUGGAUGCAGAAGGCAUGUAUAAUU
apparent Kd [1]: 174 nM | apparent Kd [2]: 16.9 nM

UAUAAGUCUCAUGUAACAUGAGGAUCACCCAUGUCAUAUUGUAGAAGGAUGAUAAUAUGUAUAUCAUAGGAUAUACUAUAUGUU
apparent Kd [3]: 20.9 nM | apparent Kd [4]: 19.6 nM

UAUAUAUAGUAAGGAUAUGUAAUAAUUUUAUAAACAGAAGGUACUGACAUGAGGAUCACCCAUGUUUUAGUGUGGGCAUGUAGA
apparent Kd [3]: 83.9 nM | apparent Kd [4]: 151 nM

UAUAUAUAGUAAGGAUAUGUAUUAAUUCUAUAAACAGAAGGUACUGACAUGAGGAUCACCCAUGUUUUAGUGUGGGCAUGUAGA
apparent Kd [3]: 49.3 nM | apparent Kd [4]: 56 nM

UAUAUAUAGUAAGGAUAUGUAUUUAUUCUAUAAACAGAAGGUACUGACAUGAGGAUCACCCAUGUUUUAGUGUGGGCAUGUAGA
apparent Kd [3]: 39.9 nM | apparent Kd [4]: 38.8 nM
